ChEMBL document CHEMBL1126270, “Synthesis of 3-[(2,3-dihydro-1,1,3-trioxo-1,2-benzisothiazol-2-yl)alkyl] 1,4-dihydropyridine-3,5-dicarboxylate derivatives as calcium channel modulators” (J Med Chem, 1992)

Experiments:
Rattus norvegicus [1] = experiment: Systolic blood pressure after administration of a single oral dose (20 mg/kg) in spontaneously hypertensive rats.; format: functional
How it was run: (§1)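 Conscious SHR trained 2 weeks, warmed at 31 ± 1 °C for 2 h; tail plethysmography SBP, mean of five readings; only rats above 170 mmHg used. After 24 h fasting, 20 mg/kg by gavage in 20% PEG-400/0.5% methylcellulose (10 mL/kg); SBP change read 1 h post-dose, n = 12.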

[2] = biological target: T1, Voltage-dependent L-type calcium channel subunit alpha-1C (Oryctolagus cuniculus, UniProt P15381); experiment: Selectivity index was measured as the IC50 needed to depress the heart beat divided by IC50 needed to block [Ca2+] contractions in rabbit aortic strips; format: functional, tissue-based, Aorta
Oryctolagus cuniculus [3] = species on record: Oryctolagus cuniculus; experiment: Blockade of calcium-evoked contractions evaluated in depolarized rabbit aortic strips; format: functional; conditions: Aorta
How it was run: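 Male New Zealand rabbit thoracic aorta, helicoidal strips, 2.5 g preload, Krebs–bicarbonate, 37 °C, 95% O2/5% CO2, pH 7.4. After 1 h equilibration, depolarized with 35 mM K+; 1.5 mM Ca2+ added 10 min later, repeated until reproducible. Compound at increasing concentrations from 20 min before and during Ca2+ addition; responses normalized to initial tension; IC50 by Finney method.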

Oryctolagus cuniculus [4] = species on record: Oryctolagus cuniculus; experiment: Relative potency evaluated (relative potency = IC50 of compound / IC50 of nifedipine) in rabbit; format: functional
Oryctolagus cuniculus [5] = species on record: Oryctolagus cuniculus; experiment: Recovery of the initial contraction of rabbit aortic strips, blocked at 10e-7 M concentration.; conditions: Aorta
Oryctolagus cuniculus [6] = species on record: Oryctolagus cuniculus; experiment: Inhibition of electrically stimulated rabbit left atria contraction.; format: functional
How it was run: (§2)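 Rabbit left atria electrically driven (1 Hz, 10 ms, twice threshold voltage), equilibrated 1–1.5 h. Compounds added cumulatively (10^-10–10^-6 M), diluted from DMSO stocks into Krebs–Henseleit, final DMSO <0.1%. Isometric force recorded; IC50 from contractile force relative to initial control values, with 95% confidence limits.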

Rattus norvegicus [7] = species on record: Rattus norvegicus; experiment: Duration of action in spontaneously hypertensive rats.; format: functional
How it was run: (§3)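 Anesthetized (pentobarbitone 70 mg/kg ip) Okamoto SHR, 290 ± 30 g; carotid pressure, femoral vein dosing. Cumulative increasing iv bolus doses of 1, 3, 6, 10, 20, 30 µg/kg in PEG-400 (0.1 mL/kg), each recorded 15 min; ED25 for lowering SBP and DBP and duration of hypotensive action estimated.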

Rattus norvegicus [8] = species on record: Rattus norvegicus; experiment: Compound evaluated for reducing diastolic blood pressure in spontaneously hypertensive rats.; format: functional; conditions: Artery; how it was run: as §3
Rattus norvegicus [9] = species on record: Rattus norvegicus; experiment: Reducing systolic blood pressure in spontaneously hypertensive rats.; format: functional; conditions: Artery; how it was run: as §1
Oryctolagus cuniculus [10] = species on record: Oryctolagus cuniculus; experiment: Maximum contractile force in rabbit aorta strips; format: functional
How it was run: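 Rabbit aortic strips, after equilibration in Ca2+-free Krebs, switched to buffer with 10 mM K+. Repeated 1.5 mM Ca2+ pulses until reproducible. Increasing compound concentrations each given 10 min before a further 1.5 mM Ca2+ pulse. Maximum contractile force (mg) taken as vasoconstrictor effect; data as mean ± SEM at 10^-6 M.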

Oryctolagus cuniculus [11] = species on record: Oryctolagus cuniculus; experiment: Relative potency was evaluated. (relative potency = IC50 of compound / IC50 of nifedipine); format: functional
[12] = biological target: T1, Voltage-dependent L-type calcium channel subunit alpha-1C; experiment: Blockade of calcium-evoked contractions in depolarized aortic strips; format: functional, tissue-based, Aorta
[13] = biological target: T1, Voltage-dependent L-type calcium channel subunit alpha-1C; conditions: rabbit, Aorta
Rattus norvegicus [14] = experiment: Systolic blood pressure after administration of a single oral dose (20 mg/kg) in spontaneously hypertensive rats; format: functional; how it was run: as §1
Oryctolagus cuniculus [15] = species on record: Oryctolagus cuniculus; experiment: Inhibition of electrically stimulated rabbit left atria contraction; format: functional; how it was run: as §2

T1 sequence (P15381 whole entry): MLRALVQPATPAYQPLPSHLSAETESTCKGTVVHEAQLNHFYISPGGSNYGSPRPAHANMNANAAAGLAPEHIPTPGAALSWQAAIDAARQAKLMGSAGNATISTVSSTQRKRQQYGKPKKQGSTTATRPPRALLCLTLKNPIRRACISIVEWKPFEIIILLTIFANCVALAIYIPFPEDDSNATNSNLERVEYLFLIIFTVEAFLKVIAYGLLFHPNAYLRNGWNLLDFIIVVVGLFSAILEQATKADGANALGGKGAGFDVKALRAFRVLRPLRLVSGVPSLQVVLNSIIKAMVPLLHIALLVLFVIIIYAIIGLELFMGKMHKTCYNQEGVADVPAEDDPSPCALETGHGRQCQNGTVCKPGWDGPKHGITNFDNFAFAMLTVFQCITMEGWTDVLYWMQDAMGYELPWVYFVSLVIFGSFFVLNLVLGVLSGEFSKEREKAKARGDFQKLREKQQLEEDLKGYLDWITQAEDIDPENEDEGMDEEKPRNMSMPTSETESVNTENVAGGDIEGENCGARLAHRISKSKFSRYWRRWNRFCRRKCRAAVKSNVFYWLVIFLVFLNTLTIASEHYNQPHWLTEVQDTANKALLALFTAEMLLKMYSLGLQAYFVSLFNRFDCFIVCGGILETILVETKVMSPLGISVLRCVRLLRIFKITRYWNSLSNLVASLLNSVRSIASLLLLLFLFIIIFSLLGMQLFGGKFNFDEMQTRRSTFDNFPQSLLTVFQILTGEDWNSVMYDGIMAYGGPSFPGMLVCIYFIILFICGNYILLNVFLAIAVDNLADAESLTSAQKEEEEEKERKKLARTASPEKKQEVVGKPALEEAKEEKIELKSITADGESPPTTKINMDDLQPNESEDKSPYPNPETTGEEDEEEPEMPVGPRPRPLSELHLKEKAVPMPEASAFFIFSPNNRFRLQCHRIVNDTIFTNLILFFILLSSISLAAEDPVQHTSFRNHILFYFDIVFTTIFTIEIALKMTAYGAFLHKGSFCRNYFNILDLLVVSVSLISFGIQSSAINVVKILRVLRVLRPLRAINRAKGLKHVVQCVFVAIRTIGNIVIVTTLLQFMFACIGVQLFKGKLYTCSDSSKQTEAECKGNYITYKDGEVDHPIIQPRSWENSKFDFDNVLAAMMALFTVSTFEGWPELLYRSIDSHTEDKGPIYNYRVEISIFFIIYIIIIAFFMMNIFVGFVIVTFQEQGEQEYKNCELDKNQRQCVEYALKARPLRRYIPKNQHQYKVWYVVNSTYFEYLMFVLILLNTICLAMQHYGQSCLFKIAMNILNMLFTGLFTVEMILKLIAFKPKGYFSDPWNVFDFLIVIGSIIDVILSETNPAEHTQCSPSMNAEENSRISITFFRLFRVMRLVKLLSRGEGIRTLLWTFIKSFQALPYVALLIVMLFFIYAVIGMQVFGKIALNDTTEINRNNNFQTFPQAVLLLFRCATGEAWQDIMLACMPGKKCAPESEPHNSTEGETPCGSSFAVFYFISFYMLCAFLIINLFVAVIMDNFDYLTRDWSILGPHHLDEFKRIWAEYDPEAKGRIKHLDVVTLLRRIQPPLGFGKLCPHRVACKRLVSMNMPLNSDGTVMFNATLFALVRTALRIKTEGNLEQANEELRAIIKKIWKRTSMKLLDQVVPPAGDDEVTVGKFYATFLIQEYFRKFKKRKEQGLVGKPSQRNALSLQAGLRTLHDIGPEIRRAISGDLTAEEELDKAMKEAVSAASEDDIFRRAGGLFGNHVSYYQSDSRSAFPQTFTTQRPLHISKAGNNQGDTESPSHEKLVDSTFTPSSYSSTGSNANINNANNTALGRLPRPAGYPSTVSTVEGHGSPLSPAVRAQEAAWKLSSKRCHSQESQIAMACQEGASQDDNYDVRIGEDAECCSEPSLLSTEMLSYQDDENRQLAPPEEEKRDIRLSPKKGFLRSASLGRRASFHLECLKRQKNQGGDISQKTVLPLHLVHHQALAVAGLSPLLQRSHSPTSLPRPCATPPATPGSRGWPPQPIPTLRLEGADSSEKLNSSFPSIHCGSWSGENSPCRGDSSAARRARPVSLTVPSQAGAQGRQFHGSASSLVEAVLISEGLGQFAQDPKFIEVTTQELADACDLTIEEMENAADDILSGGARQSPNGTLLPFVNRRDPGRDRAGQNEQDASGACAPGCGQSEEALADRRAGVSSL

| Structure (SMILES) | Selectivity index [2] | IC50 (Oryctolagus cuniculus [3]) | Relative potency (Oryctolagus cuniculus [4]) | Recovery (Oryctolagus cuniculus [5]) | Relative potency (Oryctolagus cuniculus [11]) | IC50 [12] | also measured |
| --- | --- | --- | --- | --- | --- | --- | --- |
| CC1=NC(C)=C(C(=O)OCCN2C(=O)c3ccccc3S2(=O)=O)C(c2cccc([N+](=O)[O-])c2)/C1=C(\O)OC(C)C (centres undefined) | 137 | 0.0003 µM | 9.7 | 0% | – | – | SBP change (Rattus norvegicus [1]): 20%; IC50 (Oryctolagus cuniculus [6]): 0.037 µM |
| CC1=NC(C)=C(C(=O)OCCN2C(=O)c3ccccc3S2(=O)=O)C(c2ccccc2C(F)(F)F)/C1=C(\O)OC(C)C (centres undefined) | 103 | 0.001 µM | 2.5 | 0.5% | – | – | SBP change (Rattus norvegicus [1]): 37%; Duration (Rattus norvegicus [7]): >15 min; IC50 (Oryctolagus cuniculus [6]): 0.102 µM; ED25 (Rattus norvegicus [8]): 0.008 mg/kg; ED25 (Rattus norvegicus [9]): 0.009 mg/kg |
| CC1=NC(C)=C(C(=O)OCCN2C(=O)c3ccccc3S2(=O)=O)C(c2ccccc2Cl)/C1=C(\O)OCC1CCCCO1 (centres undefined) | – | 0.349 µM | <0.1 | – | – | – | Max contractile force (Oryctolagus cuniculus [10]): 510 mg |
| CC1=NC(C)=C(C(=O)OCN2C(=O)c3ccccc3S2(=O)=O)C(c2ccccc2[N+](=O)[O-])/C1=C(\O)OC(C)C (centres undefined) | – | – | – | – | 2.1 | 0.0014 µM | – |
| CO/C(O)=C1\C(C)=NC(C)=C(C(=O)OCN2C(=O)c3ccccc3S2(=O)=O)C1c1ccccc1[N+](=O)[O-] (centres undefined) | – | – | – | – | 0.1 | 0.0309 µM | – |
| COCCO/C(O)=C1\C(C)=NC(C)=C(C(=O)OCN2C(=O)c3ccccc3S2(=O)=O)C1c1cccc(Cl)c1Cl (centres undefined) | – | – | – | – | 1 | 0.0029 µM | – |
| CC1=NC(C)=C(C(=O)OCN2C(=O)c3ccccc3S2(=O)=O)C(c2ccccc2[N+](=O)[O-])/C1=C(\O)OCC1CCCO1 (centres undefined) | – | – | – | 44.5% | 0.1 | 0.038 µM | IC50 (Oryctolagus cuniculus [6]): 0.286 µM; T1/2 [13]: 8.7 min |
| CC1=NC(C)=C(C(=O)OCCN2C(=O)c3ccccc3S2(=O)=O)C(c2cccc(Cl)c2Cl)/C1=C(\O)OC(C)C (centres undefined) | 2744 | 0.0003 µM | 10 | 0% | – | – | IC50 (Oryctolagus cuniculus [6]): 0.686 µM; SBP change (Rattus norvegicus [14]): 8% |
| CC1=NC(C)=C(C(=O)OCN2C(=O)c3ccccc3S2(=O)=O)C(c2cccc([N+](=O)[O-])c2)/C1=C(\O)OC(C)(C)C (centres undefined) | – | – | – | – | 0.4 | 0.0078 µM | – |
| CC1=NC(C)=C(C(=O)OCCN2C(=O)c3ccccc3S2(=O)=O)C(c2cccc(Cl)c2Cl)/C1=C(\O)OC(C)(C)C (centres undefined) | 122 | 0.0023 µM | 1.3 | 0% | – | – | Duration (Rattus norvegicus [7]): >15 min; IC50 (Oryctolagus cuniculus [6]): 0.281 µM; ED25 (Rattus norvegicus [8]): 0.011 mg/kg; ED25 (Rattus norvegicus [9]): 0.014 mg/kg; SBP change (Rattus norvegicus [14]): 36% |
| CO/C(O)=C1\C(C)=NC(C)=C(C(=O)OCCN2C(=O)c3ccccc3S2(=O)=O)C1c1ccccc1Cl (centres undefined) | – | > 1 µM | – | – | – | – | Max contractile force (Oryctolagus cuniculus [10]): 610 mg |
| CCO/C(O)=C1\C(C)=NC(C)=C(C(=O)OCCCN2C(=O)c3ccccc3S2(=O)=O)C1c1cccc(Cl)c1Cl (centres undefined) | 200 | 0.0018 µM | 1.6 | 0% | – | – | Duration (Rattus norvegicus [7]): 2 min; IC50 (Oryctolagus cuniculus [6]): 0.353 µM; ED25 (Rattus norvegicus [8]): 0.012 mg/kg; ED25 (Rattus norvegicus [9]): 0.015 mg/kg; SBP change (Rattus norvegicus [14]): 36% |
| CC1=NC(C)=C(C(=O)OCCN2C(=O)c3ccccc3S2(=O)=O)C(c2cccc([N+](=O)[O-])c2)/C1=C(\O)OCC1CCCO1 (centres undefined) | – | 0.107 µM | <0.1 | – | – | – | Max contractile force (Oryctolagus cuniculus [10]): 570 mg |
| CO/C(O)=C1\C(C)=NC(C)=C(C(=O)OCN2C(=O)c3ccccc3S2(=O)=O)C1c1cccc(Cl)c1Cl (centres undefined) | – | – | – | – | 0.6 | 0.0051 µM | – |
| CO/C(O)=C1\C(C)=NC(C)=C(C(=O)OCN2C(=O)c3ccccc3S2(=O)=O)C1c1cccc([N+](=O)[O-])c1 (centres undefined) | – | – | – | – | 0.2 | 0.0151 µM | – |
| CC1=NC(C)=C(C(=O)OCN2C(=O)c3ccccc3S2(=O)=O)C(c2cccc([N+](=O)[O-])c2)/C1=C(\O)OCC1CCCO1 (centres undefined) | – | – | – | 27.2% | 0.1 | 0.0251 µM | T1/2 [13]: 9.6 min |
| CC1=NC(C)=C(C(=O)OCN2C(=O)c3ccccc3S2(=O)=O)C(c2ccccc2C(F)(F)F)/C1=C(\O)OCC1CCCCO1 (centres undefined) | – | – | – | – | 0.8 | 0.0036 µM | – |
| CC1=NC(C)=C(C(=O)OCCCN2C(=O)c3ccccc3S2(=O)=O)C(c2ccccc2[N+](=O)[O-])/C1=C(\O)OC(C)C (centres undefined) | 15 | 0.0012 µM | 2.4 | 0.2% | – | – | IC50 (Oryctolagus cuniculus [15]): 0.0186 µM |
| CC1=NC(C)=C(C(=O)OCCCN2C(=O)c3ccccc3S2(=O)=O)C(c2cccc(Cl)c2Cl)/C1=C(\O)OC(C)C (centres undefined) | 75 | 0.0021 µM | 1.4 | 0% | – | – | IC50 (Oryctolagus cuniculus [6]): 0.157 µM; SBP change (Rattus norvegicus [14]): 11% |
| CC1=NC(C)=C(C(=O)OCCN2C(=O)c3ccccc3S2(=O)=O)C(c2cccc([N+](=O)[O-])c2)/C1=C(\O)OC(C)(C)C (centres undefined) | 72 | 0.0016 µM | 1.8 | 0% | – | – | SBP change (Rattus norvegicus [1]): 25%; IC50 (Oryctolagus cuniculus [15]): 0.115 µM |
| CO/C(O)=C1\C(C)=NC(C)=C(C(=O)OCCCN2C(=O)c3ccccc3S2(=O)=O)C1c1cccc(Cl)c1Cl (centres undefined) | 686 | 0.0008 µM | 3.6 | 0% | – | – | IC50 (Oryctolagus cuniculus [15]): 0.521 µM; Duration (Rattus norvegicus [7]): >15 min; ED25 (Rattus norvegicus [8]): 0.01 mg/kg; ED25 (Rattus norvegicus [9]): 0.012 mg/kg; SBP change (Rattus norvegicus [14]): 35% |
| CC1=NC(C)=C(C(=O)OCN2C(=O)c3ccccc3S2(=O)=O)C(c2cccc([N+](=O)[O-])c2)/C1=C(\O)OCC1CCCCO1 (centres undefined) | – | – | – | – | 0.2 | 0.0133 µM | – |
| CCCO/C(O)=C1\C(C)=NC(C)=C(C(=O)OCN2C(=O)c3ccccc3S2(=O)=O)C1c1cccc([N+](=O)[O-])c1 (centres undefined) | – | – | – | – | <0.1 | 0.0645 µM | – |
| CO/C(O)=C1\C(C)=NC(C)=C(C(=O)OCCN2C(=O)c3ccccc3S2(=O)=O)C1c1ccccc1C(F)(F)F (centres undefined) | – | > 1 µM | – | – | – | – | Max contractile force (Oryctolagus cuniculus [10]): 420 mg |
| CC1=NC(C)=C(C(=O)OCCN2C(=O)c3ccccc3S2(=O)=O)C(c2ccccc2[N+](=O)[O-])/C1=C(\O)OCC1CCCCO1 (centres undefined) | – | > 1 µM | – | – | – | – | Max contractile force (Oryctolagus cuniculus [10]): 990 mg |
| CC1=NC(C)=C(C(=O)OCCCN2C(=O)c3ccccc3S2(=O)=O)C(c2ccccc2C(F)(F)F)/C1=C(\O)OCC1CCCCO1 (centres undefined) | 121 | 0.0014 µM | 2.1 | 5% | – | – | IC50 (Oryctolagus cuniculus [15]): 0.168 µM |
| CCO/C(O)=C1\C(C)=NC(C)=C(C(=O)OCCN2C(=O)c3ccccc3S2(=O)=O)C1c1ccccc1C(F)(F)F (centres undefined) | 152 | 0.0005 µM | 5.8 | 14.5% | – | – | IC50 (Oryctolagus cuniculus [15]): 0.0744 µM |
